This is a sample that favours compounds with a hit; in the whole collection about 1.3% have one here.
HKDC1 inhibitor – HKDC1 (human) hexokinase inhibition | Q2TB90 | recombinant HKDC1, G6PDH/diaphorase resazurin coupled fluorescence | inhibition, % at 20 µM | 340,000 tested, 0.16% active;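 active means inhibition above about 35% when tested at 20 µM, limit read from the data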;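 further: plate controls were DMSO wells with enzyme for no effect and DMSO wells lacking enzyme for full effect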
Target sequence (Q2TB90 whole entry, looked up): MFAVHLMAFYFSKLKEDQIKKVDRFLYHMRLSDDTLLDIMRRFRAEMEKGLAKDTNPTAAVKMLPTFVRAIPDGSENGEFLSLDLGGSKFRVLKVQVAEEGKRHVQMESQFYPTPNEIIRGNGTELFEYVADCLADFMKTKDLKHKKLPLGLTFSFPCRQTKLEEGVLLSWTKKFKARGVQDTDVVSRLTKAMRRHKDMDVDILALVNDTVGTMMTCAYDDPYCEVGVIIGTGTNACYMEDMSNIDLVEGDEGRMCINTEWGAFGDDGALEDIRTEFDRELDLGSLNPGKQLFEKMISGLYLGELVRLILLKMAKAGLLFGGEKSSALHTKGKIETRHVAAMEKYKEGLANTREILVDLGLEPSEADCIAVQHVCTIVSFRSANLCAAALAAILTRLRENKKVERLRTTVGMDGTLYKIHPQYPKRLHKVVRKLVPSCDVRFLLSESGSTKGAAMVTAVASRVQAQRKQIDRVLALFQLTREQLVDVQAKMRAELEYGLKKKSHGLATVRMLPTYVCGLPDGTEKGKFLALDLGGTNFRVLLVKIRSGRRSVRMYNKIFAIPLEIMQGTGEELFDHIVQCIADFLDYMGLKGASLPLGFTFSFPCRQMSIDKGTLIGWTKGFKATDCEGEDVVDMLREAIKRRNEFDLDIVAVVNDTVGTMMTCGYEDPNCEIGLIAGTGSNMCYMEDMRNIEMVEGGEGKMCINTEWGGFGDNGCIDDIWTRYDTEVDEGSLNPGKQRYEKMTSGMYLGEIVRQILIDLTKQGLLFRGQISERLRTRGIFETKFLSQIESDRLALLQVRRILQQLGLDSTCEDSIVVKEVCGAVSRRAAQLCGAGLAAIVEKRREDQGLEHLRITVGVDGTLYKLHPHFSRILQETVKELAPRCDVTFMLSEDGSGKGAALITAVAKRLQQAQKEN
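Incubation: 90 min at room temperature in dark / Material: recombinant HKDC1 (HK5) hexokinase enzyme, produced in-house / Quantity: enzyme 5 µg/mL final / Compound: one dose of 20 µM, 1% DMSO / Reagent: glucose and ATP substrates / Buffer or medium: Tris pH 8.0 buffer with MgCl2, Tween-20, BSA, BME / Technique: resorufin fluorescence at 613 nm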
Diaph inh CS – inhibits diaphorase or chemically oxidizes, flagging diaphorase assay artifacts | diaphorase resazurin-to-resorufin fluorescence, NADH, 16 min; bacterial (C. kluyveri) enzyme, not human | inhibition, % at 20 µM | 190,000 tested, 0.69% active | AID 1217;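 active means primary screen inhibition at 20 µM above a set limit, cut at about 50% in these data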;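 further: plate controls were DMSO with full reaction for no effect and wells lacking NADH for full effect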
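material = Clostridium kluyveri diaphorase enzyme | amount = 0.14 U/mL diaphorase, enzyme working solution | schedule = incubation 16 min, room temperature | detection = fluorescence of resorufin formed from resazurin, Ex 544/Em 590 nm | benchmarks = positive control minus NADH, DMSO neutral control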
PfG6PD inh – PfG6PD (Plasmodium falciparum) enzyme inhibition | PfGluPho enzyme, NADPH resazurin-diaphorase fluorescence | inhibition, % at 20 µM | 350,000 tested, 0.78% active;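 active means inhibition reaching at least a set limit at 20 µM in the primary screen, cut at about 59% in these data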;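 further: 0% = DMSO wells with substrate and 100% = DMSO wells lacking glucose-6-phosphate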
G6PDH CS – L. mesenteroides G6PDH inhibition counter-screen | inhibition, % at 5 µM | Purified L. mesenteroides G6PDH, diaphorase/resazurin coupled fluorescence, 45 min | 200,000 tested, 0.12% active; in the data active means inhibition above about 50%
Tb hexokinase – blocks Trypanosoma brucei hexokinase 1 activity; 220,000 tested, 0.11% active; recombinant TbHK1, G6PDH-coupled NADH A340; inhibition, % at 10 µM; AID 1430;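 active means inhibition of 50% or more in the single-dose primary screen; inactive means inhibition below 50%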
Starred values were filed as active, the others as inactive; . = no result shown.

SMILES	HKDC1 inhibitor	Diaph inh CS	PfG6PD inh	G6PDH CS	Tb hexokinase
Cc1c(Br)c(=O)oc2c(Br)c(O)c(O)cc12	3.1	75.4*	-15.4	26.0	26.6
COc1cc(CN2CCC(C(=O)N3CCN(c4ccccc4F)CC3)CC2)cc(OC)c1O	-0.7	31.7	0.2	54.5*	10.0
S=c1nc(-c2ccccc2)[nH]c2ccccc12	-6.4	65.5*	13.4	-0.6	-10.5
CN(/C=C/C(=C\C=[N+](C)c1ccccc1)OCCCS(=O)(=O)[O-])c1ccccc1	-2.9	58.7*	-9.0	17.1	-6.9
CCOc1ccc(N2C(=O)CC(Cc3ccccc3OC)C2=O)cc1 (centres undefined)	-3.9	.	-1.9	.	.
CCOC(=O)C1CCN(Cc2ccc(O)c3ncccc23)CC1	-6.9	72.7*	3.5	50.3*	1.6
CCOC(=O)/C(C(N)=NC(C)C)=C(\O)c1ccccc1	-9.6	14.2	2.7	0.7	-2.1
O=C(N=C1SC2CS(=O)(=O)CC2N1c1ccc(F)cc1F)C1CC1 (centres undefined)	-5.7	.	5.9	.	.
Cc1cc(N)ccc1-n1c(C)ccc1C	14.7	24.6	59.2*	11.0	2.6
O=C(Cc1ccc(Cl)cc1Cl)Nc1cccc(S(=O)(=O)Nc2ccccc2F)c1	-40.7	8.9	70.3*	-0.8	29.8
CCCCNC1=CC(=O)C(=O)c2ccccc21	18.7	.	50.8	59.5*	-12.1
CS(=O)(=O)N(CC(=O)Nc1ccccc1-c1ccccc1)c1ccc(F)cc1	-6.3	12.5	6.8	10.5	6.7
Cc1ccc(N/C(CSC(N)=O)=N/S(=O)(=O)c2ccccc2)cc1	-2.6	0.0	-5.1	9.1	4.2
CCOC(=O)Cc1csc(NC(=O)CSc2nc(-c3ccccc3)c(C#N)c(=O)[nH]2)n1	13.5	16.4	-44.3	-4.5	-11.5
O=C(c1c[nH]c(C(=O)C(Cl)(Cl)Cl)c1)c1ccc(F)cc1Cl	9.2	59.8*	1.0	4.3	-1.7
Cc1cccc(/C=N/NC(=O)C(C)Nc2cccc3ccccc23)n1 (centres undefined)	0.4	27.7	6.3	50.0*	-18.4
CCOc1ccc2nc(NC(=O)CSc3nc(-c4ccccc4)c(C#N)c(=O)[nH]3)sc2c1	-2.5	59.4*	-60.5	5.1	2.9
Cn1c(CNc2ccccc2O)nc2ccccc21	8.5	39.7	20.9	60.7*	-0.9
Cc1cccc(C)c1NC(=O)COC(=O)c1c2c(nc3ccccc13)/C(=C\c1ccc3c(c1)OCO3)CCC2	2.4	69.8*	-7.8	4.1	-8.3
COc1cccc(/C=N/NC(=O)CCC(=O)Nc2ccc(Br)cc2)c1	-0.8	.	-0.7	.	.
CC/C=C/C(=O)N1CC2(CC(c3cccc(NC(=O)CCCCC)c3)=NO2)C[C@H]1C(N)=O (some centres undefined)	-0.3	.	4.8	.	0.5
CC(C)(C(=O)N[C@H](CO)c1ccccc1)C(=O)N[C@H](CO)c1ccccc1	-5.0	.	-2.1	.	.
CC(C)CC(=O)Nc1nnc(S(=O)(=O)Nc2ccccc2)s1	-3.1	.	-3.6	.	.
O=C1C=CC(=Nc2cccc3c2C(=O)c2ccccc2-3)O1	16.6	.	-13.5	.	.
CC(C)(C)N=C1C([N+](=O)[O-])=CC=C2C1=NC1(CCCCC1)N2O	12.1	76.5*	25.3	38.6	5.4
SMILES	HKDC1 inhibitor	Diaph inh CS	PfG6PD inh	G6PDH CS	Tb hexokinase
Nc1nc2c(s1)CCc1c-2cnn1-c1ccccc1	27.9	66.2*	98.4*	61.7*	39.4
COc1cccc2c(=O)c3cccc(N)c3[nH]c12	9.4	85.9*	10.7	28.3	-9.3
CCC(=O)N/C(N)=N/c1nc2ccccc2o1	-1.7	.	-0.5	.	-6.4
N#C/C(=C\c1cccnc1)c1nc2c(s1)CCCC2	-2.0	11.8	-1.2	4.4	-15.7
COc1ccccc1NC(=O)C1CCCN1C(=O)NC1CCCCC1 (centres undefined)	-6.6	.	5.8	.	.
CCN1C(=O)c2cccc3c(S(=O)(=O)Nc4ccccc4OC)ccc1c23	4.3	51.3*	-30.0	0.3	29.3
CNc1cccccc1=S	18.2	20.1	65.3*	12.6	-5.6
CC1(OC(=O)CCc2ccccc2)C(=O)C=C2C=C(c3ccc(C#N)cc3)N(Cc3ccco3)C=C2C1=O (centres undefined)	19.1	.	37.4	.	-20.9
Oc1ccc2[nH]ccc2c1	2.0	25.4	2.2	55.9*	-0.1
Cc1cc(C)n2c(SC/C(O)=C(\C#N)c3nc4ccccc4[nH]3)nnc2n1	10.3	52.7*	-9.2	21.9	-28.6
Fc1ccc(F)c(C2=NNC(=Nc3ccccc3F)SC2)c1	-142.8	18.8	18.0	6.2	0.0
COc1ccc(-c2cc(C(F)F)n3ncc(C(=O)N4CCN(C)CC4)c3n2)cc1	-3.7	8.4	-10.3	9.6	-21.6
Cn1nc(C(=O)Nc2cccc(C(F)(F)F)c2)c2ccccc2c1=O	-0.1	13.2	35.1	2.8	-11.5
O=C(N=Nc1c(O)[nH]c2ccc([N+](=O)[O-])cc12)c1ccccc1Cl	13.1	.	5.0	.	-11.0
COc1ccc(N2CCC(CNC(=O)Nc3cccc(OC)c3)C2)cc1 (centres undefined)	-5.6	56.8*	23.8	2.0	-9.3
Cc1cc(-c2nsc(=O)o2)c(S(C)(=O)=O)s1	-8.6	14.5	67.9*	-9.8	0.3
Cc1ccc2c(c1)c(N=Nc1cccc(C(=O)O)c1)c(O)n2C	0.5	58.8*	-4.8	6.6	-12.4
